Experimental data published in ChEMBL document CHEMBL3244187, “Structure--activity relationships in cephalosporins prepared from penicillins. 2. Analogues of cephalexin substituted in the 3-methyl group” (J Med Chem, 1977).
Values after ≈ are worked out from the molar mass of the structure shown. Active and inactive are the calls of the source. The calls are words filed in the database; no cut-off is given here.

Key:
[1] = test system: Escherichia coli; assay: Antibacterial activity against Escherichia coli after 18 hrs by serial dilution method; format: functional
In short: (§1)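 MICs by serial dilution on nutrient agar. Inoculum 0.001 mL of undiluted overnight broth culture. Plates incubated at 37 °C for 18 h before reading.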

[2] = Drug level in mouse blood at 50 mg/kg, po after 4 hrs by microbiological assay; format: ADME, organism-based; design: dose 50 mg/kg, route oral; conditions: read-out: Drug uptake
In short: (§2)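 Mice given a single 50 mg/kg dose by the route in the line. Groups of five killed at each time point and blood taken from the cut axilla, heparinized and stored at 4 °C. Blood assayed the same day by large-plate microbiological assay with Sarcina lutea NCTC 8340, overnight at 30 °C. Standards made in mouse blood, with pH 7.2 phosphate-buffered saline as diluent.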

[3] = test system: Enterobacter cloacae; assay: Antibacterial activity against cephalosporin-resistant Enterobacter cloacae after 18 hrs by serial dilution method; format: functional, organism-based
In short: (§3)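 MICs by serial dilution on nutrient agar. Inoculum 0.001 mL of undiluted overnight broth culture. Plates incubated 18 h at 37 °C before reading. The S. aureus Russell strain produces β-lactamase and resists benzylpenicillin.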

[4] = Drug level in mouse blood at 50 mg/kg, po after 2 hrs by microbiological assay; format: ADME, organism-based; design: dose 50 mg/kg, route oral; conditions: read-out: Drug uptake; in short: as §2
[5] = test system: Proteus mirabilis; assay: Antibacterial activity against Proteus mirabilis after 18 hrs by serial dilution method; format: functional; in short: as §1
[6] = Drug level in mouse blood at 50 mg/kg, po after 1 hr by microbiological assay; format: ADME, organism-based; design: dose 50 mg/kg, route oral; conditions: read-out: Drug uptake; in short: as §2
[7] = test system: Salmonella typhi; assay: Antibacterial activity against Salmonella typhi after 18 hrs by serial dilution method; format: functional, Salmonella enterica subsp. enterica serovar Typhi; conditions: Salmonella enterica; in short: as §3
[8] = test system: Pseudomonas aeruginosa; assay: Antibacterial activity against cephalosporin-resistant Pseudomonas aeruginosa after 18 hrs by serial dilution method; format: functional, organism-based; in short: as §3
[9] = test system: Shigella sonnei; assay: Antibacterial activity against Shigella sonnei after 18 hrs by serial dilution method; format: functional; in short: as §1
[10] = test system: Staphylococcus aureus; assay: Antibacterial activity against beta-lactamase producing benzylpenicillin-resistant Staphylococcus aureus Russell after 18 hrs by serial dilution method; format: functional; in short: as §3
[11] = test system: Staphylococcus aureus; assay: Antibacterial activity against Staphylococcus aureus Oxford after 18 hrs by serial dilution method; format: functional; in short: as §1
[12] = Drug level in mouse blood at 50 mg/kg, po after 20 mins by microbiological assay; format: ADME, organism-based; design: dose 50 mg/kg, route oral; conditions: read-out: Drug uptake; in short: as §2
[13] = Drug level in mouse blood at 50 mg/kg, po after 10 mins by microbiological assay; format: ADME, organism-based; design: dose 50 mg/kg, route oral; conditions: read-out: Drug uptake; in short: as §2
[14] = test system: Klebsiella aerogenes; assay: Antibacterial activity against Klebsiella aerogenes after 18 hrs by serial dilution method; format: functional; in short: as §1
[15] = test system: Morganella morganii; assay: Antibacterial activity against cephalosporin-resistant Proteus morganii after 18 hrs by serial dilution method; format: functional, organism-based; in short: as §3
[16] = Drug level in mouse blood at 50 mg/kg, po after 30 mins by microbiological assay; format: ADME, organism-based; design: dose 50 mg/kg, route oral; conditions: read-out: Drug uptake; in short: as §2
[17] = Drug level in mouse blood at 50 mg/kg, sc after 30 mins by microbiological assay; format: ADME, organism-based; design: dose 50 mg/kg, route subcutaneous; conditions: read-out: Drug uptake; in short: as §2
[18] = Drug level in mouse blood at 50 mg/kg, sc after 2 hrs by microbiological assay; format: ADME, organism-based; design: dose 50 mg/kg, route subcutaneous; conditions: read-out: Drug uptake; in short: as §2
[19] = Drug level in mouse blood at 50 mg/kg, sc after 4 hrs by microbiological assay; format: ADME, organism-based; design: dose 50 mg/kg, route subcutaneous; conditions: read-out: Drug uptake; in short: as §2
[20] = Drug level in mouse blood at 50 mg/kg, sc after 20 mins by microbiological assay; format: ADME, organism-based; design: dose 50 mg/kg, route subcutaneous; conditions: read-out: Drug uptake; in short: as §2
[21] = Drug level in mouse blood at 50 mg/kg, sc after 1 hr by microbiological assay; format: ADME, organism-based; design: dose 50 mg/kg, route subcutaneous; conditions: read-out: Drug uptake; in short: as §2
[22] = Drug level in mouse blood at 50 mg/kg, sc after 10 mins by microbiological assay; format: ADME, organism-based; design: dose 50 mg/kg, route subcutaneous; conditions: read-out: Drug uptake; in short: as §2
[23] = Drug level in mouse blood at 50 mg/kg, iv after 10 mins by microbiological assay; format: ADME, organism-based; design: dose 50 mg/kg, route intravenous; conditions: read-out: Drug uptake; in short: as §2
[24] = Drug level in mouse blood at 50 mg/kg, iv after 1 hr by microbiological assay; format: ADME, organism-based; design: dose 50 mg/kg, route intravenous; conditions: read-out: Drug uptake; in short: as §2
[25] = Drug level in mouse blood at 50 mg/kg, iv after 20 mins by microbiological assay; format: ADME, organism-based; design: dose 50 mg/kg, route intravenous; conditions: read-out: Drug uptake; in short: as §2
[26] = Drug level in mouse blood at 50 mg/kg, iv after 2 hrs by microbiological assay; format: ADME, organism-based; design: dose 50 mg/kg, route intravenous; conditions: read-out: Drug uptake; in short: as §2
[27] = Drug level in mouse blood at 50 mg/kg, iv after 4 hrs by microbiological assay; format: ADME, organism-based; design: dose 50 mg/kg, route intravenous; conditions: read-out: Drug uptake; in short: as §2
[28] = Drug level in mouse blood at 50 mg/kg, iv after 30 mins by microbiological assay; format: ADME, organism-based; design: dose 50 mg/kg, route intravenous; conditions: read-out: Drug uptake; in short: as §2

SMILES	MIC [1]	concentration at 4 h [2]	concentration at 2 h [4]	MIC [5]	concentration at 1 h [6]	MIC [7]	MIC [9]	MIC [10]	MIC [11]	concentration at 20 min [12]	concentration at 10 min [13]	MIC [14]	concentration at 0.5 h [16]	concentration at 0.5 h [17]	concentration at 2 h [18]	concentration at 4 h [19]	concentration at 20 min [20]	concentration at 1 h [21]	concentration at 10 min [22]	further results
N[C@@H](C(=O)N[C@@H]1C(=O)N2C(C(=O)O)=C(Cc3cccnc3)CS[C@H]12)c1ccccc1	2.5 µg/mL (≈ 5.89 µM)	100 ng/mL	650 ng/mL	5 µg/mL (≈ 11.8 µM)	620 ng/mL	1.25 µg/mL (≈ 2.94 µM)	2.5 µg/mL (≈ 5.89 µM)	2.5 µg/mL (≈ 5.89 µM)	0.25 µg/mL (≈ 0.589 µM)	1440 ng/mL	2850 ng/mL	2.5 µg/mL (≈ 5.89 µM)	1250 ng/mL	–	–	–	–	–	–	Activity [3]: inactive; Activity [8]: inactive; Activity [15]: inactive
CN(C)S(=O)(=O)c1ccc(CC2=C(C(=O)O)N3C(=O)[C@@H](NC(=O)[C@H](N)c4ccccc4)[C@H]3SC2)cc1	25 µg/mL (≈ 47.1 µM)	–	–	125 µg/mL (≈ 236 µM)	–	25 µg/mL (≈ 47.1 µM)	25 µg/mL (≈ 47.1 µM)	500 µg/mL (≈ 942 µM)	0.5 µg/mL (≈ 0.942 µM)	–	–	50 µg/mL (≈ 94.2 µM)	–	–	–	–	–	–	–	–
CC(=O)OCCC1=C(C(=O)O)N2C(=O)[C@@H](NC(=O)[C@H](N)c3ccccc3)[C@H]2SC1	> 50 µg/mL	–	–	> 50 µg/mL	–	25 µg/mL (≈ 59.6 µM)	50 µg/mL (≈ 119 µM)	10 µg/mL (≈ 23.8 µM)	0.5 µg/mL (≈ 1.19 µM)	–	–	25 µg/mL (≈ 59.6 µM)	–	–	–	–	–	–	–	–
N[C@@H](C(=O)N[C@@H]1C(=O)N2C(C(=O)O)=C(Cc3cncc(C(=O)O)c3)CS[C@H]12)c1ccccc1	12.5 µg/mL (≈ 26.7 µM)	< 400 ng/mL	600 ng/mL	1.25 µg/mL (≈ 2.67 µM)	1500 ng/mL	2.5 µg/mL (≈ 5.34 µM)	12.5 µg/mL (≈ 26.7 µM)	12.5 µg/mL (≈ 26.7 µM)	1.25 µg/mL (≈ 2.67 µM)	850 ng/mL	550 ng/mL	1.25 µg/mL (≈ 2.67 µM)	1700 ng/mL	35800 ng/mL	2000 ng/mL	< 400 ng/mL	54000 ng/mL	12200 ng/mL	70400 ng/mL	–
CC(=O)OCC1=C(C(=O)O)N2C(=O)[C@@H](NC(=O)[C@H](N)c3ccccc3)[C@H]2SC1 [CEPHALOGLYCIN]	5 µg/mL (≈ 12.3 µM)	70 ng/mL	700 ng/mL	5 µg/mL (≈ 12.3 µM)	600 ng/mL	1.25 µg/mL (≈ 3.08 µM)	2.5 µg/mL (≈ 6.17 µM)	2.5 µg/mL (≈ 6.17 µM)	1.25 µg/mL (≈ 3.08 µM)	2600 ng/mL	1700 ng/mL	5 µg/mL (≈ 12.3 µM)	2000 ng/mL	21700 ng/mL	200 ng/mL	< 100 ng/mL	30200 ng/mL	3100 ng/mL	37100 ng/mL	concentration at 10 min [23]: 62400 ng/mL; concentration at 1 h [24]: 1500 ng/mL; concentration at 20 min [25]: 40200 ng/mL; concentration at 2 h [26]: < 100 ng/mL; concentration at 4 h [27]: < 100 ng/mL; concentration at 0.5 h [28]: 11000 ng/mL
Cc1ccncc1CC1=C(C(=O)O)N2C(=O)[C@@H](NC(=O)[C@H](N)c3ccccc3)[C@H]2SC1	12.5 µg/mL (≈ 28.5 µM)	–	–	25 µg/mL (≈ 57 µM)	–	5 µg/mL (≈ 11.4 µM)	12.5 µg/mL (≈ 28.5 µM)	12.5 µg/mL (≈ 28.5 µM)	0.12 µg/mL (≈ 0.274 µM)	–	–	12.5 µg/mL (≈ 28.5 µM)	–	–	–	–	–	–	–	–
O=C(Cc1cccs1)N[C@@H]1C(=O)N2C(C(=O)[O-])=C(C[n+]3ccccc3)CS[C@H]12 [CEPHALORIDINE]	–	–	–	–	–	–	–	–	–	–	–	–	–	18500 ng/mL	710 ng/mL	< 200 ng/mL	24400 ng/mL	5600 ng/mL	32800 ng/mL	concentration at 10 min [23]: 48800 ng/mL; concentration at 1 h [24]: 2900 ng/mL; concentration at 20 min [25]: 23200 ng/mL; concentration at 2 h [26]: 320 ng/mL; concentration at 4 h [27]: < 50 ng/mL; concentration at 0.5 h [28]: 14300 ng/mL
N[C@@H](C(=O)N[C@@H]1C(=O)N2C(C(=O)O)=C(Cc3ccccc3)CS[C@H]12)c1ccccc1	25 µg/mL (≈ 59 µM)	150 ng/mL	340 ng/mL	50 µg/mL (≈ 118 µM)	190 ng/mL	25 µg/mL (≈ 59 µM)	25 µg/mL (≈ 59 µM)	2.5 µg/mL (≈ 5.9 µM)	0.1 µg/mL (≈ 0.236 µM)	180 ng/mL	110 ng/mL	25 µg/mL (≈ 59 µM)	210 ng/mL	–	–	–	–	–	–	–
